# Assay outcomes as filed in PubChem.
# HCV NS3 hel inh: blocks Hepatitis C virus NS3 helicase unwinding. NS3 helicase DNA unwinding, Cy5 molecular beacon fluorescence. 0.56% of 290,000 active. AID 1800. inhibition, % at 10.9 µM;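 active means inhibition above the mean of all tested compounds plus 3 SD, set per campaign, cut at about 35% in these data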;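 further: 0% = DMSO wells and 100% = thioflavine S control wells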
#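 assay system = NS3 helicase fragment of HCV | buffer or medium = MOPS pH 6.5, MgCl2, DTT, Tween20, BSA | timing = 60 min unwinding reaction at 25 °C after ATP addition | signal = Cy5 beacon fluorescence read at start and 1 h | read-out basis = % inhibition of unwinding | control set = low DMSO, high thioflavine S at 110 µM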
# TAAR1 agonist: agonists of human TAAR1 | Q96RJ0 | CHO RD-HGA16 TAAR1, Fluo-8 calcium fluorescence; vehicle wells 0%, saturating PEA agonist 100% | activation, % at 3 µM | 0.99% of 360,000 active | AID 624467;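 active means activation above the mean activation of all test compounds in the run plus 3 SD, cut at about 38% in these data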
# Target sequence (Q96RJ0 whole entry, looked up): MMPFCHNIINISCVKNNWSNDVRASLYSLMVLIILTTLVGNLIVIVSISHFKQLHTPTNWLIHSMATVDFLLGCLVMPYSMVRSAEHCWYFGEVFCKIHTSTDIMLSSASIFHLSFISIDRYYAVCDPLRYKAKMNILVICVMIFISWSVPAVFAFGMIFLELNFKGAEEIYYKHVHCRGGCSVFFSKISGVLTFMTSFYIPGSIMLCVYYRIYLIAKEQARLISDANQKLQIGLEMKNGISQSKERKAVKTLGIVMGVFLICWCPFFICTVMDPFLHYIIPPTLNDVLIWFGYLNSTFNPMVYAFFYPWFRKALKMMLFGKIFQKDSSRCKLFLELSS
#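 test system = CHO RD-HGA16 cells carrying human TAAR1 plus Gα16 | schedule = 17-24 h seeding, 75 min 37 °C dye, 30 min RT | compound dosing = 3 µM single concentration | control set = DMSO and PEA EC100 | replicates = n 1 | signal = Fluo-8 fluorescence, 5 s baseline then 140 s kinetic read | measure = percent activation vs PEA EC100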
# rCAG RNA binder: molecules binding r(CAG) RNA repeats; r(CAG) RNA repeat, TO-PRO-1 dye displacement fluorescence; inhibition, % at 3 µM; 1.3% of 370,000 active;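 active means inhibition above the plate cutoff, the mean of all test compounds on that plate plus 3 SD, cut at about 35% in these data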;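 further: 0% = DMSO alone and 100% = 100 µM mitoxantrone as full dye displacement; higher means more dye released from RNA so lower well fluorescence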
# core dimer inh: blocks dimerization of HCV core protein; 0.33% of 300,000 active; inhibition, % at 5 µM; TR-FRET GST/Flag-core106 dimerization, 1536-well;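 active means inhibition above the mean of all tested compounds plus 3 SD, set per screening campaign, cut at about 45% in these data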
#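 System – GST-tagged and Flag-tagged HCV core protein residues 1-106 · Repeats – one well for each compound · Technique – TR-FRET 671 and 617 nm emission · Doses – one concentration, 5 µM, in 0.5% DMSO · Times – 4 h, 22.5 °C incubation · Also added – Eu donor and XL665 acceptor anti-tag antibodies · Measure – percent inhibition of core106 dimerization signal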
# TAAR1 antagonist: human TAAR1 antagonism; inhibition, % at 3 µM; 1.5% of 360,000 active; CHO RD-HGA16 TAAR1, Fluo-8 calcium fluorescence, antagonist;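 active means inhibition above a per-plate cutoff, the mean inhibition of test compounds on that plate plus 3 SD, cut at about 49% in these data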;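 further: 0% = DMSO plus EC80 beta-PEA response and 100% = DMSO alone without agonist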
#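 Assay system: RD-HGA16 CHO cells with stable hTAAR1 and Gα16 / Reagent: EC80 β-phenethylamine stimulus / Doses: 3 µM, single point / Timing: dye loading 75 min at 37 °C, then 30 min room temperature / Measured by: Fluo-8 intracellular calcium dye fluorescence, real-time kinetic reads / Controls: vehicle wells and EC80 agonist wells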
# TAAR1 nonsel count: counter-screen for TAAR1 antagonists: nonselective antagonists | shares compounds with TAAR1 antagonist | counterscreen cell line, calcium fluorescence, antagonist mode | inhibition, % at 3 µM | 77% of 2,400 active | AID 651780; in the data active means inhibition above about 22%;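 further: CHO-Ga16 host cells stimulated with ATP at an EC80 level; 0% = agonist EC80 plus vehicle and 100% = vehicle without agonist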
# TAAR1 antag conf: human TAAR1 antagonism, confirmed; shares compounds with TAAR1 antagonist; TAAR1-expressing cells, fluorescence antagonist read-out; inhibition, % at 3 µM; 40% of 2,400 active; in the data active means inhibition above about 49%;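 further: CHO-Ga16 host cells challenged with agonist PEA near its EC80; 0% = agonist at EC80 plus vehicle and 100% = vehicle with no agonist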
# Ga16 ag counter: nonselective Ga16 agonism, counter-screen; shares compounds with TAAR1 antagonist; Ga16-expressing cells, calcium fluorescence, agonist counterscreen; activation, % at 3 µM; 18% of 2,400 active; AID 651953; in the data active means activation above about 12%;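 further: 0% = vehicle wells and 100% = saturating stimulus response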
# TAAR1 ag counter: activates human TAAR1 in antagonist counter-screen; 2% of 2,400 active; hTAAR1 cell line, fluorescence activation, agonist mode; shares compounds with TAAR1 antagonist; activation, % at 3 µM; in the data active means activation above about 37%;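 further: CHO cells stably expressing TAAR1 with calcium dye readout; 0% = DMSO vehicle and 100% = full agonist response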
# * hit, by the source's call; nt = not tested or not shown. In the library only some 3.7% were active in any assay of this set; here they are far more common.
SMILES,HCV NS3 hel inh,TAAR1 agonist,rCAG RNA binder,core dimer inh,TAAR1 antagonist,TAAR1 nonsel count,TAAR1 antag conf,Ga16 ag counter,TAAR1 ag counter
C[N+]1=C(N)NC2=C3CCCCC3n3c(=O)n(-c4ccccc4)c(=O)n3C2C1 (configuration not stated),nt,nt,9,nt,nt,nt,nt,nt,nt
CCOC(=O)/C(C(=Nc1ccccc1)Nc1ccccc1)=C(\C)O,0,-3,-3,5,-16,nt,nt,nt,nt
CC1CC1c1ccc(/C=C(\C#N)C(=O)Nc2ccc(Cl)cc2)o1 (configuration not stated),2,6,2,11,52*,17,37,7,11
C=CCn1c(SCc2cccc(C(F)(F)F)c2)nnc1-c1ccc(OC)cc1,nt,nt,-4,nt,nt,nt,nt,nt,nt
COc1cc([N+](=O)[O-])c(OC)cc1Nc1ccccc1C(=O)O,nt,0,6,nt,-52,nt,nt,nt,nt
Cn1cccc1CC(=O)NNC(=O)Nc1ccc(Cl)cc1,10,4,9,13,11,nt,nt,nt,nt
Cc1ccccc1NC(=O)Nc1ccc2c(c1)C(=O)N(C)[C@H]1CC[C@H](CC(=O)NCC3CC3)O[C@@H]1CO2,nt,nt,2,nt,nt,nt,nt,nt,nt
O=C(O)c1ccc(Nc2ncnc3scc(-c4ccccc4)c23)cc1,6,8,2,8,-8,nt,nt,nt,nt
CCCNC(=O)C1CCN(S(=O)(=O)c2ccc3nc4c(c(C(=O)O)c3c2)CCCCC4)CC1,0,1,2,1,4,nt,nt,nt,nt
Cc1c(C(=O)Nc2ccc3c(c2)OCO3)sc2nc(-c3ccccc3)cn12,-4,11,4,5,85*,44*,63*,12*,7
O=c1[nH]ncc(N/N=C\c2ccncc2)c1Cl,1,16,3,-9,-8,nt,nt,nt,nt
CC(=O)c1c(COC(=O)c2cccc(C)c2)nc2ccccc2[n+]1[O-],-6,8,-5,2,50*,28*,38,8,7
C[C@H](NC(=O)c1[nH]cnc1C(=O)Nc1ccc(CNC(=O)OC(C)(C)C)cc1)C(=O)OCc1ccccc1,nt,14,1,1,67*,34*,52*,5,9
COc1ccc(NC(=O)Nc2sc(NS(=O)(=O)c3ccccc3)nc2C)cc1,11,13,24,-4,7,nt,nt,nt,nt
COc1cc(/C=C/c2nc(N)nc(-c3ccccc3O)n2)cc(OC)c1OC,-3,9,6,0,47,nt,nt,nt,nt
Clc1cccc(CNc2ccn3nc(-c4ccc(OCCN5CCOCC5)cc4)cc3n2)c1,nt,33,2,nt,69*,44*,71*,23*,23
CCOC(=O)c1sc(NC(=O)C(CC)OC(=O)C(CC(C)C)NC(=O)c2ccccc2)nc1C (configuration not stated),-1,11,2,7,65*,39*,57*,7,4
CC(C)(O)c1cc2ccc(C#CCCN3C(=O)c4ccccc4C3=O)cc2c(=O)o1,nt,15,2,nt,62*,26*,55*,9,3
CCCc1cc(C(=O)Nc2ccc(C(=O)c3ccc(C)cc3)cc2)n(C)n1,-6,-1,1,20,64*,29*,49*,3,-2
O=C(NC1CCCCN(Cc2cccc(Cl)c2)C1=O)c1c(F)cccc1F (configuration not stated),nt,nt,3,nt,nt,nt,nt,nt,nt
Cc1cccc(NC(=O)c2nc[nH]c2C(=O)NCCCCCNC(=O)OC(C)(C)C)c1,nt,15,-3,nt,56*,19,38,5,12
COc1ccc(C2=NS(=O)(=O)N(C)C(C(=O)N(C)Cc3ccccc3)=C2)cc1OC,-5,7,2,5,52*,23*,34,8,6
